OX1R antag-1 – human HCRTR1 antagonism. O43613. CHO/OX1R cells, Fluo-8 calcium fluorescence, orexin A. inhibition, % at 5 µM. actives 0.43% (n = 330,000);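 active = inhibition above its plate's threshold, mean inhibition of all tested compounds on the plate plus 3 SD, cut at about 37% in these data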;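 note: 0% = orexin A challenge wells and 100% = SB-334867-A antagonist wells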
TAAR1 antagonist – antagonists of human TAAR1; CHO RD-HGA16 TAAR1, Fluo-8 calcium fluorescence, antagonist; inhibition, % at 3 µM; actives 1.5% (n = 360,000); AID 624466;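 active = inhibition above a per-plate cutoff, the mean inhibition of test compounds on that plate plus 3 SD, cut at about 49% in these data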;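 note: 0% = DMSO plus EC80 beta-PEA response and 100% = DMSO alone without agonist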
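Test system: CHO RD-HGA16 cells bearing hTAAR1 | Reagent: β-PEA, EC80 | Compound dosing: 3 µM, single point | Schedule: Dye loading 75 min at 37 °C, then 30 min room temperature | Signal: Calcium fluorescence with Fluo-8 | Evaluation: Percent inhibition of PEA-evoked calcium signal, max/basal emission ratio | Control set: DMSO-only wells and EC80 β-PEA-stimulated wells | Repeats: Singlicate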
OX1R antag-2 – OX1R (human) antagonism | O43613 | OX1R-expressing cells, FRET antagonist read-out | inhibition, % at 6.6 µM | actives 1.8% (n = 330,000) | AID 485270; in the data active = inhibition mostly above about 38%, no sharp cut-off; inactive = mostly below about 40%;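 note: 0% = agonist challenge alone and 100% = reference antagonist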
GPR7 antagonist – blocks human GPR7 receptor signaling; P48145; GPR7-expressing cells, fluorescence antagonist assay; inhibition, % at 4.4 µM; actives 1.1% (n = 290,000); in the data active = inhibition above about 16%, passing the limit was not always enough;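 note: cells stimulated with the agonist NPW; 0% = agonist with vehicle and 100% = vehicle without agonist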
Target sequence (P48145 whole entry, looked up): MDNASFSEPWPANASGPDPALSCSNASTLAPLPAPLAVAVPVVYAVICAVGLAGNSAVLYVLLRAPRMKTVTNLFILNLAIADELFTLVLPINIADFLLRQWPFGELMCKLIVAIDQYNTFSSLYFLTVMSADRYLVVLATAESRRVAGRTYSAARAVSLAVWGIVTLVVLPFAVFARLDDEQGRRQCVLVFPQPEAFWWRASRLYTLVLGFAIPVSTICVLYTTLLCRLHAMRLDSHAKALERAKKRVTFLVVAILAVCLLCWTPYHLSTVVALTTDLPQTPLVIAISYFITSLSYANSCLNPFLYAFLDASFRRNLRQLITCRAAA
TAAR1 ag – human TAAR1 agonism | Q96RJ0 | CHO RD-HGA16 TAAR1, Fluo-8 calcium fluorescence; vehicle wells 0%, saturating PEA agonist 100% | activation, % at 3 µM | actives 0.99% (n = 360,000) | AID 624467;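 active = activation above the mean activation of all test compounds in the run plus 3 SD, cut at about 38% in these data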
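Assay system: CHO-derived RD-HGA16 cells with stable Gα16 and human TAAR1; timing: 17-24 h seeding, 75 min 37 °C dye, 30 min RT; read-out: % activation from peak over basal fluorescence ratio, DMSO-to-PEA scaled; measured by: kinetic Fluo-8 calcium fluorescence; benchmarks: low control DMSO, high control PEA (EC100); doses: 3 µM single concentration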
CHO parental Ca – counter-screen for OX1R antagonists: effect in parental CHO cells | AID 463079 | actives 0.63% (n = 330,000) | inhibition, % at 5.6 µM | parental CHO-K1, ATP-induced calcium, Fluo-8 fluorescence;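 active = inhibition above that plate's mean sample inhibition plus 3 SD, cut at about 26% in these data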;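 note: 0% = ATP-challenged DMSO wells and 100% = DMSO wells without ATP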
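Assay system – parental CHO cells · Reagent – ATP stimulus · Detection – intracellular calcium via Fluo-8 no-wash fluorescent dye · Evaluation – percent inhibition of ATP-evoked calcium rise, normalized to controls · Controls – ATP wells versus no-ATP DMSO wells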
nonsel antag count – nonselective antagonism, TAAR1 counter-screen | shares compounds with TAAR1 antagonist | counterscreen cell line, calcium fluorescence, antagonist mode | inhibition, % at 3 µM | actives 77% (n = 2,400) | AID 651780; in the data active = inhibition above about 22%;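 note: CHO-Ga16 host cells stimulated with ATP at an EC80 level; 0% = agonist EC80 plus vehicle and 100% = vehicle without agonist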
TAAR1 ant conf – confirmation of human TAAR1 antagonists; TAAR1-expressing cells, fluorescence antagonist read-out; inhibition, % at 3 µM; actives 40% (n = 2,400); shares compounds with TAAR1 antagonist; in the data active = inhibition above about 49%;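 note: CHO-Ga16 host cells challenged with agonist PEA near its EC80; 0% = agonist at EC80 plus vehicle and 100% = vehicle with no agonist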
Ga16 ag counter – counter-screen for TAAR1 antagonists: nonselective Ga16 agonists. Ga16-expressing cells, calcium fluorescence, agonist counterscreen. actives 18% (n = 2,400). shares compounds with TAAR1 antagonist. activation, % at 3 µM. AID 651953; in the data active = activation above about 12%;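 note: 0% = vehicle wells and 100% = saturating stimulus response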
TAAR1 ag counter – TAAR1 agonism, antagonist counter-screen; shares compounds with TAAR1 antagonist; hTAAR1 cell line, fluorescence activation, agonist mode; activation, % at 3 µM; actives 2% (n = 2,400); in the data active = activation above about 37%;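 note: CHO cells stably expressing TAAR1 with calcium dye readout; 0% = DMSO vehicle and 100% = full agonist response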
* marks the source's active call; other numbers are inactive results; . = no result given. Only some compounds are listed: those with a hit (about 4.5% of all), similar ones and a draw of the others.

SMILES	OX1R antag-1	TAAR1 antagonist	OX1R antag-2	GPR7 antagonist	TAAR1 ag	CHO parental Ca	nonsel antag count	TAAR1 ant conf	Ga16 ag counter	TAAR1 ag counter
C#CCNC(=O)C1=C[C@H](c2csc3ccccc23)C[C@H](OCc2ccc(CO)cc2)O1	-8.3	64.8*	3.5	-10.6	30.6	-2.1	24.1*	40.5	9.4	10.2
Cc1cccc(CN2CCN(C3CN(CCc4ccccc4)S(=O)(=O)C3)CC2)c1 (stereo not drawn)	.	-26.4	.	.	17.8	.	.	.	.	.
CC(C)C1C(=O)N(Cc2cn(CCC3OCCO3)nn2)CCS(=O)(=O)N1Cc1ccc(-c2ccc(Cl)cc2)cc1 (stereo not drawn)	.	53.1*	.	.	11.1	.	29.7*	31.4	7.7	3.5
Cc1nn(-c2ccccc2)c(N2CCCC2)c1/C=N/NC(=O)c1cc2ccccc2cc1O	-24.7	50.9*	7.5	-5.4	11.4	-14.7	44.0*	49.8*	11.9*	10.7
CCO[C@@H]1OC(C(=O)Nc2ccccc2)=C[C@H](c2ccc3c(c2)OCO3)[C@H]1CCCO	-24.9	49.3*	15.2	-21.6	19.4	-3.4	19.0	24.6	6.3	6.7
CC(=O)N1CCN(c2ccc(N3CCN(C(C)=O)[C@H](C)C3)c(C)c2)[C@H](C)C1	.	-18.3	.	.	1.9	.	.	.	.	.
O=C(Nc1cccnc1)c1ccc(COc2ccccc2Br)cc1	-21.6	79.3*	1.1	4.5	9.3	-6.5	15.1	59.5*	6.2	9.3
CCCCNC(=O)C(NC(=O)c1cccc2ccccc12)C(=O)c1ccccc1 (stereo not drawn)	.	6.2	.	.	0.3	.	.	.	.	.
COc1ccc(-c2nc3cccc(C)n3c2NCC2CCCO2)cc1O (stereo not drawn)	-16.7	65.1*	28.6	-2.9	15.2	2.3	26.7*	47.7	8.1	8.0
COc1ccc(-c2csc3nc(-c4cccnc4)nc(N4CCC(C(N)=O)CC4)c23)cc1OC	-9.3	52.5*	10.9	-7.8	20.1	-20.1	18.5	33.0	9.4	7.9
C=CCN1C(=O)CSc2ccc(C(=O)NCc3ccco3)cc21	-19.1	23.1	1.2	-1.3	6.6	-18.2	.	.	.	.
CC(=O)Nc1ccc(S(=O)(=O)N(Cc2ccco2)Cc2cc3ccccc3[nH]c2=O)cc1	-12.6	72.7*	39.4*	-8.5	19.4	-27.4	26.6*	56.7*	9.2	10.5
Nc1c(S(=O)(=O)c2cccs2)c2nc3ccccc3nc2n1/N=C/c1cccc(O)c1	1.1	52.2*	2.2	-4.9	10.9	3.5	33.0*	52.1*	7.2	7.3
CC1(C)OC(=O)C2=C(C[C@@H](C3CCCCC3)O[C@H]2c2ccccc2)O1	.	7.3	.	.	-1.4	.	.	.	.	.
CCOC(=O)c1cc2c(C)n(-c3ccc(OCC)cc3)c(C)c2ccc1=O	-32.3	-4.7	26.1	19.1	0.7	-13.0	.	.	.	.
CC(C)c1ccc(NC(=O)NC(C)c2ccc3c(c2)OCO3)cc1 (stereo not drawn)	-14.6	-13.9	4.3	-13.2	0.0	-10.2	.	.	.	.
CCOc1ccccc1NC(=O)COC(=O)c1c(CC)noc1C	.	-0.8	.	.	0.8	.	.	.	.	.
COc1ccc(CN2CCN(C(=O)c3cc(-c4cccnc4)nc4ccc(Cl)cc34)CC2)c(OC)c1OC	-30.3	72.3*	17.1	-3.2	18.4	-18.8	32.2*	54.3*	7.7	7.4
S=c1[nH]nc(-c2ccncc2)n1Cc1ccccc1	4.3	-25.4	0.8	-0.4	2.4	-10.7	.	.	.	.
O=C(Nc1ccc(N2CCN(C(=O)c3ccc(Cl)cc3)CC2)cc1)c1ccc2c(c1)OCCO2	17.9	57.7*	26.5	-9.5	12.3	7.9	43.9*	49.5*	10.7	5.0

Source: PubChem BioAssay
